Consider 1 molecule from ChEMBL document CHEMBL4321823, “Benzyl Phenylsemicarbazides: A Chemistry-Driven Approach Leading to G Protein-Biased Dopamine D4 Receptor Agonists with High Subtype Selectivity” (J Med Chem, 2019).

For one assay, the target named is T1, D(4) dopamine receptor (Homo sapiens, UniProt P21917).
T1 sequence (P21917 whole entry): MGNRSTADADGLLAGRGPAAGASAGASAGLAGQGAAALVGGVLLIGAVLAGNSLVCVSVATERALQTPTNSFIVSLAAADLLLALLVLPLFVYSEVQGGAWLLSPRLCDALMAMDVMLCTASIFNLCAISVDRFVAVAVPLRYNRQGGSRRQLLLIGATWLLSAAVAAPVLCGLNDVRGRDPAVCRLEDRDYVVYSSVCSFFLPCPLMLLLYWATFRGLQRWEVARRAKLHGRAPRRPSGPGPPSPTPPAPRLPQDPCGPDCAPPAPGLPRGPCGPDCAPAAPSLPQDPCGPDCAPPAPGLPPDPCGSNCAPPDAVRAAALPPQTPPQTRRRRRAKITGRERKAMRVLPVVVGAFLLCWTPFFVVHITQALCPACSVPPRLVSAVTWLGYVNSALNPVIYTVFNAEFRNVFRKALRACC
Nature of the assay: Displacement of [3H] Spiperone from human D4.4 receptor expressed in CHO cells by competitive radioligand binding assay. Type of assay: cell-based. In general terms: Displacement assays read how much labelled ligand stays bound in the presence of the test substance.

The species entered for assay [1] is Homo sapiens. Nature of the assay: Selectivity index, ratio of Ki for displacement of [3H] Spiperone from human D2S receptor expressed in CHO cells to Ki for displacement of [3H] Spiperone from human D4.4 receptor expressed in CHO cells. Type of assay: cell-based. A digest of the protocol:
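Competition binding against [3H]spiperone on membranes of CHO cells stably expressing cloned human D2L, D2S, D3 or D4.4 receptors. Ki from monophasic curve fits; mean ± SEM of three to seven experiments, each in triplicate. Selectivity calculated as Ki(D2L, D2S or D3) divided by Ki(D4.4).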

The next assay has as its target D(1B) dopamine receptor (Homo sapiens, UniProt P21918). Nature of the assay: Displacement of [3H] SCH23390 from D5 receptor (unknown origin).
The target in assay [2] is T2, Alpha-2A adrenergic receptor (Homo sapiens, UniProt P08913).
T2 sequence (P08913 whole entry): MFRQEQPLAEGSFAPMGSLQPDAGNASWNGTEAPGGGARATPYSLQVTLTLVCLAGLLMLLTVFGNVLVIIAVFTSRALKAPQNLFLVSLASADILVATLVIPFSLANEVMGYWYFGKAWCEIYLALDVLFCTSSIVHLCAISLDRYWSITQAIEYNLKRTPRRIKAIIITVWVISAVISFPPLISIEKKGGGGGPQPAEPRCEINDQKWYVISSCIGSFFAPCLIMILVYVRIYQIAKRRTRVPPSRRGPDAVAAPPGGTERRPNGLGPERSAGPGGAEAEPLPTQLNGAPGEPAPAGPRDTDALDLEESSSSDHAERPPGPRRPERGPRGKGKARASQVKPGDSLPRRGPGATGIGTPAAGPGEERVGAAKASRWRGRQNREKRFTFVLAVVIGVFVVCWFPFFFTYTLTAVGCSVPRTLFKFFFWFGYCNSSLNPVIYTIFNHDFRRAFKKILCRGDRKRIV
Nature of the assay: Displacement of [3H] RX821002 from alpha2A adrenergic receptor (unknown origin).

The target in assay [3] is Beta-2 adrenergic receptor (Homo sapiens, UniProt P07550). As to the kind of experiment: Displacement of [3H] CGP12177 from beta2 adrenergic receptor (unknown origin).
Chain of Beta-2 adrenergic receptor (P07550 whole entry): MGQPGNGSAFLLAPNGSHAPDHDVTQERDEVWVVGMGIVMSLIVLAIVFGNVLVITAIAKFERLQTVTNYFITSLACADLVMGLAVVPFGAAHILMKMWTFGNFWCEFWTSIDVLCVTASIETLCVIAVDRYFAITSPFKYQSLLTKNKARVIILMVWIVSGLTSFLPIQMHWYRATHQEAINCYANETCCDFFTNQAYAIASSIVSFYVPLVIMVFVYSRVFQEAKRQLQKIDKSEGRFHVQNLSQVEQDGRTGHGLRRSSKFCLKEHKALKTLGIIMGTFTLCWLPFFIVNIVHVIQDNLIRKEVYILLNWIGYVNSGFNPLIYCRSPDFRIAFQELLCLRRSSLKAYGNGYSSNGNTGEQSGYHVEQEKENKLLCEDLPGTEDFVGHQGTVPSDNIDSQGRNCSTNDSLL
For assay [4], the target named is Kappa-type opioid receptor (Homo sapiens, UniProt P41145). As to the kind of experiment: Displacement of [3H] diprenorphine from kappa opioid receptor (unknown origin). In outline:
(§1)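 Radioligand competition binding; Ki given as mean ± SD from two individual experiments, each run in triplicate.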

The target in assay [5] is T3, Muscarinic acetylcholine receptor M2 (Homo sapiens, UniProt P08172).
T3 sequence (P08172 whole entry): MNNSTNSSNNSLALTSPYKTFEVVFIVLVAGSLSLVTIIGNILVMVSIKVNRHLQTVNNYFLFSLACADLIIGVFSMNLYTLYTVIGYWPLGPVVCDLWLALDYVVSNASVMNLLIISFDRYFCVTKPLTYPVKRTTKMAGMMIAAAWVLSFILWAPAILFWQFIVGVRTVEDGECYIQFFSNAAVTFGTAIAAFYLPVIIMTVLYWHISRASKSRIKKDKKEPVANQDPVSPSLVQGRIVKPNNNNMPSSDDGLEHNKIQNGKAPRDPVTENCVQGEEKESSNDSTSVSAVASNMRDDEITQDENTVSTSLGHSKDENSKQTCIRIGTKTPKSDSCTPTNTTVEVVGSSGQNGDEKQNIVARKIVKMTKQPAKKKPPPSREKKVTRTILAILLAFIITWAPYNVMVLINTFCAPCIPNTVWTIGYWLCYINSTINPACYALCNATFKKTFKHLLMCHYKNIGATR
Nature of the assay: Displacement of [3H] NMS from muscarinic M2 receptor (unknown origin). A digest of the protocol:
as §1

In assay [6] the target is Muscarinic acetylcholine receptor M3 (Homo sapiens, UniProt P20309). Nature of the assay: Displacement of [3H] NMS from muscarinic M3 receptor (unknown origin). In outline:
as §1

The species entered for assay [7] is Homo sapiens. As to the kind of experiment: Selectivity index, ratio of Ki for displacement of [3H] prazosin from alpha1A adrenergic receptor to Ki for displacement of [3H] Spiperone from human D4.4 receptor expressed in CHO cells. It is filed as cell-based.
Assay [8] addresses T4, Alpha-1A adrenergic receptor (Homo sapiens) (UniProt P35348).
T4 sequence (whole entry): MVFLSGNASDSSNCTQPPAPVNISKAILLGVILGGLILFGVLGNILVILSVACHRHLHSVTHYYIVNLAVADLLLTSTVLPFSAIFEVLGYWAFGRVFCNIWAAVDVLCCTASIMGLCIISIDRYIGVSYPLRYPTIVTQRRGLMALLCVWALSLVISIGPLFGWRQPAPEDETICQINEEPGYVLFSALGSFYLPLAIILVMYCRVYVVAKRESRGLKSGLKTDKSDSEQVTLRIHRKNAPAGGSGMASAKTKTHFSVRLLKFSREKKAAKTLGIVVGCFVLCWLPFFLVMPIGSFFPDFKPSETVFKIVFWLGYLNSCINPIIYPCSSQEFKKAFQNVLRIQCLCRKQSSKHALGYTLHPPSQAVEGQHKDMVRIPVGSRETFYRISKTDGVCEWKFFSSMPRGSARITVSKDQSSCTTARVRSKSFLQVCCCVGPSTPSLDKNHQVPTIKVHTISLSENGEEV
Nature of the assay: Antagonist activity at human alpha1A adrenergic receptor expressed in HEK293T cells assessed as accumulation of inositol monophosphate using d2-labelled IP1 conjugate incubated for 60 mins by HTRF assay. It is filed as functional, cell-based. (In general: TR-FRET usually uses a lanthanide donor and a delayed reading to cut background.)

Calls of active or inactive are those of the source. No cut-off for these calls is given here.

Chain of Kappa-type opioid receptor (P41145 whole entry): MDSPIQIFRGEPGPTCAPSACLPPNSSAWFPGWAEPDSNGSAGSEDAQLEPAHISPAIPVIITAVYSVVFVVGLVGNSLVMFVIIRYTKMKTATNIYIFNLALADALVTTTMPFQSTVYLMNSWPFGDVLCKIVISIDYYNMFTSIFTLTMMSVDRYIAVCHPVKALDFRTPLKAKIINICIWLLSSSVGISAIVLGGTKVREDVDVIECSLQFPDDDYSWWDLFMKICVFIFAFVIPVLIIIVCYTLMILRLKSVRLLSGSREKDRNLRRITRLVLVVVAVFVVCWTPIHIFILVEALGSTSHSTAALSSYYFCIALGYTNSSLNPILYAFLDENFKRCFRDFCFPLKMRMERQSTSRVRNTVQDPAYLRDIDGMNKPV
Chain of Muscarinic acetylcholine receptor M3 (P20309 whole entry): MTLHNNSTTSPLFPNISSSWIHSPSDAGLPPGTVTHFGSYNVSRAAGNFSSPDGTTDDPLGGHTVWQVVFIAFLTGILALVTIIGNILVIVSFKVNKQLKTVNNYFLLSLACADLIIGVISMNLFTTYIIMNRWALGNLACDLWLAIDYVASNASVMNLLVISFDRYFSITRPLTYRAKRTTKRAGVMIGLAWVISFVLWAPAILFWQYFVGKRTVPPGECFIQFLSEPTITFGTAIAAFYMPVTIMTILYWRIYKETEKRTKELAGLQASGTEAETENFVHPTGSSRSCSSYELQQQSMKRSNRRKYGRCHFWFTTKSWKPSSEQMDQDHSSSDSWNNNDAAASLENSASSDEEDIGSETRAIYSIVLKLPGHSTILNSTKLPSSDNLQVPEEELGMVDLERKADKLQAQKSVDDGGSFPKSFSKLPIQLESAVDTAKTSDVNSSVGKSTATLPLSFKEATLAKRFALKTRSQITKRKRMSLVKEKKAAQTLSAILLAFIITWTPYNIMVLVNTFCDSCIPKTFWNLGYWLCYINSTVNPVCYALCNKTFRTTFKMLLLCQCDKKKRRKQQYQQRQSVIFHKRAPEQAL
Chain of D(1B) dopamine receptor (P21918 whole entry): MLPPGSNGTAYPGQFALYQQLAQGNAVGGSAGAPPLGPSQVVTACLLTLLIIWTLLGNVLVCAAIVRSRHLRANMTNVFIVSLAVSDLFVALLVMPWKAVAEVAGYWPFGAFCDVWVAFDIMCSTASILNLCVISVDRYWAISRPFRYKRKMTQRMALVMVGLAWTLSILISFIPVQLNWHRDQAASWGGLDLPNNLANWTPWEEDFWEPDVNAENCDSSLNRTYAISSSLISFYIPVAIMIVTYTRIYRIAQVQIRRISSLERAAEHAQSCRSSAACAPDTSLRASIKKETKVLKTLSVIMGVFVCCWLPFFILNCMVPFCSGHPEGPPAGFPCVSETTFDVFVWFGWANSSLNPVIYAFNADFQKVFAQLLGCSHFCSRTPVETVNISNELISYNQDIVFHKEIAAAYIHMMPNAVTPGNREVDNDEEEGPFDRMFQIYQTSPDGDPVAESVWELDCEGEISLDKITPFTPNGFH

As a reminder, the Ki is a dissociation constant, usually derived from enzyme kinetics or from competition with a known ligand. Turning to `COc1ccccc1N1CCN(CCCNC(=O)NN(Cc2ccc(F)cc2)c2ccccc2)CC1`, the Ki on D(4) dopamine receptor was determined as 0.00055 µM; on D(1B) dopamine receptor, 1 µM; in assay [2] it was 0.86 µM; in assay [3] it was 4.5 µM; in assay [4], 4.3 µM; in assay [5], 17 µM. In addition, the Ki in [6] came out at 37 µM. Besides, the values for the Ratio Ki in the assay filed under Homo sapiens [1] and in the assay listed under Homo sapiens [7] were 200 and 2.9, respectively. For the same molecule, in [8], the outcome was inactive.
